We go through 3 compounds from ChEMBL document CHEMBL3627673, “Modification of cellular DNA by synthetic aziridinomitosenes” (Bioorg Med Chem, 2015).

For data set [1], the system named is HeLa. Kind of data set: Antiproliferative activity against human HeLa cells after 48 hrs by resazurin reduction assay. The data set is classed as functional, cell-based. The procedure, abridged: (§1)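 Cells seeded at 8,000/well; adherent lines trypsinized and given 24 h at 37 °C in 5% CO2 before drug, media replaced with drug dilutions or vehicle. Drug exposure 48 h, then 0.1% resazurin added for 4-24 h. Fluorescence 530/590 nm, expressed as % of untreated, and IC50 from log(inhibitor) vs response fit. Mean ± SEM, ≥3 independent experiments, ≥3 wells each.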
On the technique in general: Alamar Blue is a resazurin reagent that responds to reducing activity.

For data set [2], the system named is HepG2. Kind of data set: Antiproliferative activity against human HepG2 cells after 48 hrs by resazurin reduction assay. The format is functional, cell-based. The following applies: HepG2, 48 h. The procedure, abridged: as §1
The test system of data set [3] is T47D. The experiment in a line: Antiproliferative activity against human T47D cells after 48 hrs by resazurin reduction assay. The data set is classed as functional, cell-based. The procedure, abridged: as §1
In data set [4] the test system is HL-60. The experiment in a line: Antiproliferative activity against human HL60 cells after 48 hrs by resazurin reduction assay. The format is functional, cell-based. The following applies: HL-60, 48 h. The procedure, abridged:
as §1

Data set [5] relates to HuT78. Kind of data set: Antiproliferative activity against human HUT78 cells after 48 hrs by resazurin reduction assay. The format is functional, cell-based. The following applies: HuT78, 48 h. The gist of the method: as §1
Data set [6] deals with Jurkat. Kind of data set: Antiproliferative activity against human Jurkat T cells after 48 hrs by resazurin reduction assay. The format is functional, cell-based. The gist of the method:
as §1

Data set [7] deals with Jurkat. Kind of data set: Antiproliferative activity against human Jurkat T cells in hypoxic condition after 48 hrs by resazurin reduction assay. The format is functional, cell-based. The gist of the method:
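Jurkat cells held in a chamber purged 15 min with 95% N2/5% CO2, sealed, and incubated 1 h at 37 °C. Drug was diluted in N2/CO2-sparged PBS and added, then the chamber was purged again for 15 min and kept sealed at 37 °C for the assay. Resazurin readout was 530/590 nm, with IC50 from log(inhibitor) vs response fit.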

Data set [8] can be described thus: Stability of the compound in methanol assessed as retention time by HPLC analysis. The format is physicochemical.
The nature of data set [9]: Stability of the compound in DMEM media assessed as compound remaining at 250 uM after 49 hrs by HPLC analysis. The data set is classed as physicochemical. The following applies: read-out: Stability. The procedure, abridged: (§2)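 Stock in DMSO added to DMEM with 10% FBS and pen/strep to 250 µM final, then filtered. Injected every 15 min onto a phenyl column with detection at 254 and 480 nm. Mobile phase was acetonitrile (A) and pH 7.2 Tris (B) at 1.0 mL/min, 15 min gradient from 30% A to 70% A.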

Data set [10] can be described thus: Stability of the compound in DMEM media assessed as compound remaining at 250 uM after 7 hrs by HPLC analysis. The format is physicochemical. The following applies: read-out: Stability. The gist of the method:
as §2

The nature of data set [11]: Stability of the compound in DMEM media assessed as compound remaining at 250 uM after 5 hrs by HPLC analysis. The format is physicochemical. The following applies: read-out: Stability. The procedure, abridged:
as §2

The nature of data set [12]: Stability of the compound in DMEM media assessed as compound remaining at 250 uM after 2 hrs by HPLC analysis. The following applies: read-out: Stability. The format is physicochemical. The procedure, abridged:
as §2

Data set [13] relates to Jurkat. The experiment in a line: Induction of DNA modifying activity in human Jurkat cells assessed as increase in H2O2-induced DNA strand break at 10 uM under aerobic condition by alkaline comet assay in presence of H2O2. The data set is classed as cell-based. The procedure, abridged: (§3)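 Jurkat cells at 1 x 10^5/mL were exposed to drug or PBS for 1 h at 37 °C in 5% CO2 (hypoxic arm in an N2/CO2 chamber). They then received 100 µM H2O2 in PBS for 20 min at 4 °C. Cells were embedded in agarose and lysed overnight, unwound at pH >13 for 20 min, electrophoresed at 20 V for 30 min at 4 °C, and stained with SYBR Green. Tail extent moment (tail length x tail DNA) was measured from ≥50 cells over two experiments.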

In data set [14] the test system is Jurkat. Kind of data set: Induction of DNA modifying activity in human Jurkat cells assessed as tail extent moments at 10 uM under aerobic condition by alkaline comet assay in presence of 100 uM H2O2. The procedure, abridged: as §3
The subject of data set [15] is Jurkat. Kind of data set: Induction of DNA modifying activity in human Jurkat cells assessed as tail extent moments at 10 uM under hypoxic condition by alkaline comet assay in presence of 100 uM H2O2. The procedure, abridged:
as §3

For data set [16], the system named is Jurkat. Kind of data set: Induction of DNA modifying activity in human Jurkat cells assessed as increase in amount of crosslink DNA at 10 uM for 1 hr under aerobic condition by Hoechst-33342 staining based fluorescence assay. The procedure, abridged:
(§4)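 Jurkat cells (~5-6 x 10^6) were exposed to drug or PBS for 1 h (aerobic, or in a sealed 95% N2/5% CO2 chamber) before DNA isolation. DNA (3,750 ng) was mixed with Hoechst 33342 in 0.5x TE, ex/em 360/460 nm, read before and after 5 min at 96-98 °C, 5 min ice, and 5 min room temperature. Crosslinked fraction was taken against a dye-only control and converted to crosslinks/fragment = -ln(1-X). Two isolations, each in triplicate.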

Data set [17] relates to Jurkat. The experiment in a line: Induction of DNA modifying activity in human Jurkat cells assessed as increase in amount of crosslink DNA at 10 uM for 1 hr under hypoxic condition by Hoechst-33342 staining based fluorescence assay. The gist of the method:
as §4

Data set [18] relates to Jurkat. Kind of data set: Induction of DNA modifying activity in human Jurkat cells assessed as increase in DNA-protein crosslink at 100 uM under aerobic condition by K-SDS assay (reference value: 4.5. +/- 1.5%). The data set is classed as cell-based. The procedure, abridged: (§5)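 Jurkat cells (2 x 10^5) treated 1.5 h at 37 °C in complete RPMI-1640, aerobic or in sealed 95% N2/5% CO2 chamber. Lysed in 2% SDS/Tris pH 7.5; KCl precipitation, three 65 °C wash rounds, proteinase K 55 °C 3 h. Protein-linked and free DNA quantified by SYBR Green against standard; %DPC = linked/(linked+free) x100. Mean ± SEM, three experiments (n=9).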

In data set [19] the test system is Jurkat. The experiment in a line: Induction of DNA modifying activity in human Jurkat cells assessed as DNA-protein crosslink at 100 uM under hypoxic condition by K-SDS assay. The data set is classed as cell-based. The gist of the method:
as §5

A short description of data set [20]: Stability of the compound in DMEM media assessed as compound remaining at 213 uM after 2 hrs by HPLC analysis. The following applies: read-out: Stability. The format is physicochemical.
Data set [21] is described as follows: Stability of the compound in DMEM media assessed as compound remaining at 213 uM after 1.5 hrs by HPLC analysis. The data set is classed as physicochemical. The following applies: read-out: Stability.
Data set [22] in a line: Stability of the compound in DMEM media assessed as compound remaining at 213 uM after 1 hr by HPLC analysis. The data set is classed as physicochemical. The following applies: read-out: Stability.
The nature of data set [23]: Stability of the compound in DMEM media assessed as compound remaining at 213 uM after 0.5 hrs by HPLC analysis. The format is physicochemical. The following applies: read-out: Stability.

Structures are written as SMILES. pIC50: −log10 of the molar value. Calls of active or inactive are those of the source. The rule behind the calls is not given here.

As usually defined, the pIC50 is the negative decadic logarithm of the IC50, by convention in mol/L. Read a low pIC50 as a large IC50. Turning to `CC1=CC(=O)c2c(COC(N)=O)c3n(c2C1=O)C[C@H]1[C@@H]3N1C` (some centres undefined), the pIC50 was 6.28 in [1]; 6.47 in data set [2]; 6.65 in data set [3]; 7.52 in data set [4]; 7.62 in [5]; 8.10 in [6]. Also, the negative-log IC50 (pIC50) in data set [7] was 8.40. Moreover, the Retention_time in [8] was 3.6 min. The remaining at 49 h, 250 µM in [9] came to 18%. For the same compound, the remaining at 7 h, 250 µM in data set [10] was 72%. The remaining at 5 h, 250 µM in [11] was found to be 78%. For the same compound, the remaining at 2 h, 250 µM in data set [12] was 89%. Besides, the result in data set [13] was Active. Besides, the Activity worked out at 0.26 in data set [14]; 0.32 in data set [15]; 0.55 in [16]; 0.51 in [17]; 17% in data set [18]; 41.9% in data set [19].
Consider `CO[C@@]12[C@H](COC(N)=O)C3=C(C(=O)C(C)=C(N)C3=O)N1C[C@@H]1N[C@@H]12` [MITOMYCIN], for which the negative-log IC50 (pIC50) in data set [1] is 5.73; in [2], 5.53; in data set [3], 4.77; in [4], 6.39; in [5], 7.18; in data set [6], 6.24. This compound gave a pIC50 in [7] of 6.52. The values for the Activity in [14], in [15] and in data set [18] were 96, 87 and 7.8%, respectively. The outcome in data set [16] and in data set [17] was Active. Further, in data set [19], the outcome was inactive.
`CN1[C@@H]2c3c(COC(N)=O)c4c(n3C[C@@H]21)C(=O)C=CC4=O` (some centres undefined): the pIC50 was 5.21 in [1]; 5.10 in data set [2]; 5.03 in [3]; 5.69 in data set [4]; 6.88 in data set [5]; 5.38 in data set [6]. Moreover, the pIC50 in data set [7] is 5.40. Besides, in data set [20], the remaining at 2 h, 213 µM was determined as 8%. The remaining at 1.5 h, 213 µM in [21] amounted to 14%. Besides, the remaining at 1 h, 213 µM in data set [22] amounted to 25%. The remaining at 0.5 h, 213 µM in data set [23] amounted to 50%. Besides, the outcome in data set [13] and in data set [16] was Active. Further, the Activity came out at 0.49 in data set [14], 3.6 in data set [15] and 17% in data set [18]. Also, the outcome in [19] was inactive.
